In ChEMBL document CHEMBL3351297, “In Vitro Antibacterial Activity of Prenylated Guanidine Alkaloids from Pterogyne nitens and Synthetic Analogues” (2014):
≈ marks a conversion by molar mass, not a printed value.

Experiments:
[1] = system: Staphylococcus aureus; experiment: Antimicrobial activity against multi-drug-resistant Staphylococcus aureus SA-1199B expressing NorA efflux pump assessed as absence of growth after 18 hrs by MTT assay; type: functional
Method in brief: (§1)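 Strains were pre-grown on nutrient agar for 24 h at 37 °C. Inoculum was 1 × 10^6 cfu/mL in normal saline, set against a 0.5 McFarland standard. Compounds were dissolved in DMSO and serially diluted in cation-adjusted Mueller-Hinton broth (20 mg/L Ca2+, 10 mg/L Mg2+) over 512 to 0.5 mg/L. Plates ran 18 h at 37 °C. MTT was added for 20 min; blue meant growth. MIC is the lowest concentration without growth.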

[2] = system: Staphylococcus aureus; experiment: Antimicrobial activity against methicillin-resistant Staphylococcus aureus XU212 assessed as absence of growth after 18 hrs by MTT assay; type: functional; conditions: XU212, 18 h; method in brief: as §1
[3] = system: Staphylococcus aureus; experiment: Antimicrobial activity against Staphylococcus aureus ATCC25943 assessed as absence of growth after 18 hrs by MTT assay; type: functional; conditions: ATCC25943, 18 h; method in brief: as §1
[4] = system: Staphylococcus aureus; experiment: Antimicrobial activity against methicillin-resistant Staphylococcus aureus EMRSA-15 assessed as absence of growth after 18 hrs by MTT assay; type: functional; conditions: EMRSA-15, 18 h; method in brief: as §1
[5] = system: Staphylococcus aureus; experiment: Antimicrobial activity against methicillin-resistant Staphylococcus aureus EMRSA-16 assessed as absence of growth after 18 hrs by MTT assay; type: functional; conditions: EMRSA-16, 18 h; method in brief: as §1
[6] = system: Staphylococcus aureus; experiment: Antimicrobial activity against macrolide-resistant Staphylococcus aureus RN4220 assessed as absence of growth after 18 hrs by MTT assay; conditions: RN4220, 18 h
[7] = system: Staphylococcus aureus; experiment: Bactericidal activity against multi-drug-resistant Staphylococcus aureus SA-1199B expressing NorA efflux pump incubated for 24 hrs followed by transfer to Petri dishes and measured after 24 hrs; conditions: read-out: MBC99.9

Compound	MIC [1] [µg/mL]	MIC [2] [µg/mL]	MIC [3] [µg/mL]	MIC [4] [µg/mL]	MIC [5] [µg/mL]	MIC [6] [µg/mL]	MBC [7] [µg/mL]
CC(C)=CCC/C(C)=C/C=N/C(N)N	32 (≈ 164 µM)	8 (≈ 41 µM)	16 (≈ 81.9 µM)	16 (≈ 81.9 µM)	8 (≈ 41 µM)	16 (≈ 81.9 µM)	
CC(C)=CCN=C(NCC=C(C)C)NCC=C(C)C	> 512	> 512	> 512	> 512	> 512	> 512	
CCn1cc(C(=O)O)c(=O)c2cc(F)c(N3CCNCC3)cc21 [NORFLOXACIN]	32 (≈ 100 µM)	8 (≈ 25.1 µM)	0.5 (≈ 1.57 µM)	0.5 (≈ 1.57 µM)	128 (≈ 401 µM)	0.5 (≈ 1.57 µM)	
CC(C)=CCC/C(C)=C/CNC(=O)NC/C=C(\C)CCC=C(C)C	> 512	> 512	> 512	> 512	> 512	> 512	
CC(C)=CCNC(=N)NCC=C(C)C [PTEROGYNIDINE]	4 (≈ 20.5 µM)	4 (≈ 20.5 µM)	4 (≈ 20.5 µM)	4 (≈ 20.5 µM)	4 (≈ 20.5 µM)	4 (≈ 20.5 µM)	4 (≈ 20.5 µM)
CC(C)=C/C=C/C1(C)CCN=C(N)N1 (configuration not stated) [NITENSIDINE E]	32 (≈ 166 µM)	8 (≈ 41.4 µM)	16 (≈ 82.8 µM)	32 (≈ 166 µM)	8 (≈ 41.4 µM)	16 (≈ 82.8 µM)	
CC(C)=CCC/C(C)=C/CN(C)C(=N)N(C)C/C=C(\C)CCC=C(C)C [NITENSIDINE C]	32 (≈ 89 µM)	8 (≈ 22.2 µM)	16 (≈ 44.5 µM)	32 (≈ 89 µM)	8 (≈ 22.2 µM)	16 (≈ 44.5 µM)	
CC(C)=CCN=C(N)N [GALEGINE]	4 (≈ 31.4 µM)	4 (≈ 31.4 µM)	4 (≈ 31.4 µM)	4 (≈ 31.4 µM)	4 (≈ 31.4 µM)	4 (≈ 31.4 µM)	4 (≈ 31.4 µM)
CC(C)=CCC/C(C)=C/CNC(=S)NC/C=C(\C)CCC=C(C)C	128 (≈ 367 µM)	128 (≈ 367 µM)	128 (≈ 367 µM)	> 512	32 (≈ 91.8 µM)	128 (≈ 367 µM)	
CC(C)=CCC/C(C)=C/CNC(=N)NC/C=C(\C)CCC=C(C)C [NITENSIDINE A]	32 (≈ 96.5 µM)	8 (≈ 24.1 µM)	16 (≈ 48.3 µM)	16 (≈ 48.3 µM)	8 (≈ 24.1 µM)	16 (≈ 48.3 µM)	
